# According to ChEMBL document CHEMBL4145683, “Total Synthesis and Structure-Activity Relationships Study of Odilorhabdins, a New Class of Peptides Showing Potent Antibacterial Activity” (J Med Chem, 2018):
# Non-standard residues stand in square brackets, D forms with d. Residues, ends and D or L forms follow the SMILES beside them. *: point of attachment. Dab(3S-OH) = NC[C@H](O)[C@H](N)C(=O)O; ΔZArg = N=C(N)NCC/C=C(\N)C(=O)O; aThr = C[C@H](O)[C@H](N)C(=O)O; dOrn = NCCC[C@@H](N)C(=O)O; Dab = NCC[C@H](N)C(=O)O; NH(CH2)4NH2 = NCCCCN*
# Assays:
# [1] = tested on: Escherichia coli; assay: Antimicrobial activity against Escherichia coli ATCC BAA-2452 by broth microdilution method; type: functional
# Summary of the method: (§1)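 Broth microdilution MIC per CLSI M07-A10, with inoculum prepared by direct colony suspension. Reference strains were from ATCC and NCTC.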
# [2] = tested on: Klebsiella pneumoniae; assay: Antimicrobial activity against Klebsiella pneumoniae ATCC BAA-1904 by broth microdilution method; type: functional; summary of the method: as §1
# [3] = tested on: Klebsiella pneumoniae; assay: Antimicrobial activity against Klebsiella pneumoniae ATCC BAA-2473 by broth microdilution method; type: functional; summary of the method: as §1
# [4] = tested on: Escherichia coli; assay: microbe, parasite or virus in culture; conditions: ATCC 25922
# [5] = tested on: Klebsiella pneumoniae; assay: Antimicrobial activity against Klebsiella pneumoniae ATCC BAA-1905 by broth microdilution method; type: functional; summary of the method: as §1
# [6] = tested on: Escherichia coli; assay: Inhibition of bacterial protein synthesis in cell-free Escherichia coli incubated for 1 hr and measured for every 20 mins by bacterial cell-free transcription-translation assay; type: functional; conditions: Escherichia coli
# Summary of the method: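 E. coli cell-free coupled transcription-translation used a GFP gene in pEXP5-CT as template, started with 1 μg plasmid in 50 μL reactions. Feed buffer was added at 30 min, with incubation at 30 °C. Fluorescence (ex 475/em 520 nm) was read every 20 min. IC50 was taken at 1 h after feed addition from a four-parameter log(inhibitor)–response fit. Duplicates.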
# [7] = tested on: Klebsiella pneumoniae; assay: Antimicrobial activity against Klebsiella pneumoniae NCTC 13442 by broth microdilution method; type: functional
# Summary of the method: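 CLSI broth microdilution with direct colony suspension inoculum, per CLSI M07-A10. Reference strain taken from the NCTC collection.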
# [8] = tested on: Klebsiella pneumoniae; assay: Antimicrobial activity against Klebsiella pneumoniae ATCC 13883 by broth microdilution method; type: functional; summary of the method: as §1
# [9] = tested on: Klebsiella pneumoniae; assay: Antimicrobial activity against Klebsiella pneumoniae NCTC 13438 by broth microdilution method; type: functional; summary of the method: as §1
# [10] = tested on: Klebsiella pneumoniae; assay: Antimicrobial activity against Klebsiella pneumoniae ATCC BAA-2146 by broth microdilution method; type: functional; summary of the method: as §1
# [11] = tested on: Enterobacter cloacae; assay: Antimicrobial activity against Enterobacter cloacae ATCC BAA-2468 by broth microdilution method; type: functional
# [12] = tested on: mammalian protein synthesis; assay: Selectivity index, ratio of IC50 for inhibition of mammalian protein synthesis in rabbit reticulocyte lysate system incubated for 1 hr by mammalian cell-free transcription-translation assay to IC50 for Inhibition of bacterial protein synthesis in cell-free Escherichia coli; type: toxicity
# [13] = tested on: Klebsiella pneumoniae; assay: Antimicrobial activity against Klebsiella pneumoniae NCTC 13439 by broth microdilution method; type: functional; summary of the method: as §1
# [14] = Inhibition of mammalian protein synthesis in rabbit reticulocyte lysate system incubated for 1 hr by mammalian cell-free transcription-translation assay; parameters: species or system Oryctolagus cuniculus
# [15] = tested on: Escherichia coli; assay: Antimicrobial activity against Escherichia coli ATCC BAA-2340 by broth microdilution method; type: functional; summary of the method: as §1
# [16] = tested on: Klebsiella pneumoniae; assay: Antimicrobial activity against Klebsiella pneumoniae NCTC 13443 by broth microdilution method; type: functional; summary of the method: as §1
# [17] = tested on: Escherichia coli; assay: Antimicrobial activity against Escherichia coli ATCC BAA-2469 by broth microdilution method; type: functional; summary of the method: as §1
# [18] = tested on: Klebsiella pneumoniae; assay: Antimicrobial activity against Klebsiella pneumoniae ATCC BAA-2472 by broth microdilution method; type: functional; summary of the method: as §1
# [19] = tested on: Klebsiella pneumoniae; assay: Antimicrobial activity against Klebsiella pneumoniae ATCC 43816 by broth microdilution method; type: functional; summary of the method: as §1
# [20] = tested on: Klebsiella pneumoniae; assay: Antimicrobial activity against Klebsiella pneumoniae ATCC 13883 infected in neutropenic mouse pulmonary infection model assessed as reduction in lung bacterial load at 80 mg/kg, sc dosed 1 hr post infection and measured 8 hrs post infection relative to untreated control; type: functional
# Summary of the method: (§2)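 Mice were acclimatized for 5 days and made neutropenic with intraperitoneal cyclophosphamide (150 mg/kg on day 4, 100 mg/kg on day 1 pre-infection). They were infected intranasally with 2 × 10^6 CFU/mouse. At 1 h, a single SC dose was given in 10 mL/kg (6 mice/dose). […] A pretreatment group was sampled at 1 h. At 8 h, lungs were homogenized and plated on TSA for CFU. Analysis was one-way ANOVA with Dunnett's test vs vehicle.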
# [21] = tested on: Klebsiella pneumoniae; assay: Antimicrobial activity against Klebsiella pneumoniae ATCC 13883 infected in neutropenic mouse pulmonary infection model assessed as reduction in lung bacterial load at 40 mg/kg, sc dosed 1 hr post infection and measured 8 hrs post infection relative to untreated control; type: functional; summary of the method: as §2
# [22] = Klebsiella pneumoniae, ATCC 43816, read-out: MIC
SMILES,MIC [1] [µg/mL],MIC [2] [µg/mL],MIC [3] [µg/mL],MIC [4] [µg/mL],MIC [5] [µg/mL],IC50 [6] [nM],MIC [7] [µg/mL],MIC [8] [µg/mL],MIC [9] [µg/mL],MIC [10] [µg/mL],MIC [11] [µg/mL],MIC [13] [µg/mL],IC50 [14] [nM],MIC [15] [µg/mL],MIC [16] [µg/mL],MIC [17] [µg/mL],MIC [18] [µg/mL],"MIC [19, 22] [µg/mL]",selectivity ratio at 1 h [12],other results
C[C@H](NC(=O)[C@@H](NC(=O)[C@@H](N)CCCCN)[C@@H](O)CN)C(=O)NCC(=O)N[C@H](CCCN)C(=O)N1CCC[C@H]1C(=O)N[C@@H](Cc1cnc[nH]1)C(=O)N[C@@H](CCCCN)C(=O)N/C(=C\CCNC(=N)N)C(=O)O.Cl,–,–,–,–,–,–,–,–,–,–,–,–,–,–,–,–,–,–,–,Activity [20]: 3 log10CFU/ml; Activity [21]: 2 log10CFU/ml
C[C@H](NC(=O)[C@@H](NC(=O)[C@@H](N)CCCCN)[C@@H](O)CN)C(=O)NCC(=O)N[C@H](CCCN)C(=O)N1CCC[C@H]1C(=O)N[C@@H](Cc1cnc[nH]1)C(=O)N[C@@H](CCCCN)C(=O)N/C(=C\CCNC(=N)N)C(=O)O,16,4,4,16,8,550,4,4,8,4,4,4,168000,16,4,16,4,4,300,–
N=C(N)NCC/C=C(\NC(=O)[C@H](CCCCN)NC(=O)[C@H](Cc1cnc[nH]1)NC(=O)[C@@H]1CCCN1C(=O)[C@@H](CCCN)NC(=O)CNC(=O)[C@H](CCN)NC(=O)[C@@H](NC(=O)[C@@H](N)CCCCN)[C@@H](O)CN)C(=O)N[C@@H](CCCCN)C(=O)NCCCCN (H-K[Dab(3S-OH)][Dab]G[dOrn]PHK[ΔZArg]K-{NH(CH2)4NH2}),–,–,–,4,–,1100,–,–,–,–,–,–,–,–,–,–,–,4,–,–
C[C@H](O)[C@H](NC(=O)[C@@H](NC(=O)[C@@H](N)CCCCN)[C@@H](O)CN)C(=O)NCC(=O)N[C@H](CCCN)C(=O)N1CCC[C@H]1C(=O)N[C@@H](Cc1cnc[nH]1)C(=O)N[C@@H](CCCCN)C(=O)N/C(=C\CCNC(=N)N)C(=O)N[C@@H](CCCCN)C(=O)NCCCCN (H-K[Dab(3S-OH)][aThr]G[dOrn]PHK[ΔZArg]K-{NH(CH2)4NH2}),–,–,–,8,–,1000,–,–,–,–,–,–,–,–,–,–,–,8,–,–

# The next lines start with results.
MIC [1] [µg/mL],MIC [2] [µg/mL],MIC [3] [µg/mL],MIC [4] [µg/mL],MIC [5] [µg/mL],IC50 [6] [nM],MIC [7] [µg/mL],MIC [8] [µg/mL],MIC [9] [µg/mL],MIC [10] [µg/mL],MIC [11] [µg/mL],MIC [13] [µg/mL],IC50 [14] [nM],MIC [15] [µg/mL],MIC [16] [µg/mL],MIC [17] [µg/mL],MIC [18] [µg/mL],"MIC [19, 22] [µg/mL]",SMILES,selectivity ratio at 1 h [12],other results
8,2,4,8,4,630,8,4,4,2,4,2,10300,8,4,4,4,4,N=C(N)NCC/C=C(\NC(=O)[C@H](CCCCN)NC(=O)[C@H](Cc1cnc[nH]1)NC(=O)[C@@H]1CCCN1C(=O)[C@@H](CCCN)NC(=O)CNC(=O)[C@@H](NC(=O)[C@@H](NC(=O)[C@@H](N)CCCCN)[C@@H](O)CN)[C@@H](O)CN)C(=O)N[C@@H](CCCCN)C(=O)NCCCCN,16,MIC [19]: 4 µg/mL
–,–,–,16,–,360,–,–,–,–,–,–,–,–,–,–,–,4,N=C(N)NCC/C=C(\NC(=O)[C@H](CCCCN)NC(=O)[C@H](Cc1cnc[nH]1)NC(=O)[C@@H]1CCCN1C(=O)[C@@H](CCCN)NC(=O)CNC(=O)[C@@H](NC(=O)[C@@H](NC(=O)[C@@H](N)CCCCN)[C@@H](O)CN)[C@@H](O)CN)C(=O)N[C@@H](CCCCN)C(=O)O (H-K[Dab(3S-OH)][Dab(3S-OH)]G[dOrn]PHK[ΔZArg]K-OH),–,–
